An excerpt weighted towards active compounds, which were near 1.3% of everything screened.
ARFGAP1 inhibitor: inhibitors of rat ARFGAP1 GAP activity, primary screen, biochemical, fluorescence polarization, GDP tracer. Arfgap1-stimulated ARF1 GTP hydrolysis, GDP FP detection. AID 651572, 2012. 0.26% of 360,000 active. inhibition, % at 16.5 µM;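 active = inhibition above a per-plate limit, mean inhibition of low control wells plus 3 SD, cut at about 25% in these data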
Target sequence (Q62848 1-136 limits assumed): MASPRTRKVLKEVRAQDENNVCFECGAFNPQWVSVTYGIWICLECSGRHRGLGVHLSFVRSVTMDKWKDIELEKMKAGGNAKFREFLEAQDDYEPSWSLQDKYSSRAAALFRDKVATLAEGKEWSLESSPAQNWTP
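System: truncated rat Arfgap1 GAP domain / Benchmarks: high control wells lacking Arfgap1, low control full reaction with DMSO / Times: compound-enzyme preincubation 20 min, reaction 120 min, detection 60 min, 25 °C / Repeats: one replicate per compound / Also added: human ARF1(Δ1-17)-GTP substrate / Measured by: Tracer-displacement fluorescence polarization with EDTA stop, 620/688 nm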
TDP2 absorb: human TDP2 enzyme inhibitors, primary screen, biochemical, epi absorbance, recombinant enzyme; Tyrosyl-DNA phosphodiesterase 2 (Homo sapiens), O95551; T5PNP hydrolysis, p-nitrophenol absorbance 415 nm; inhibition, % at 12.8 µM; 0.34% of 370,000 active;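 active = inhibition above the mean of all tested compounds plus 3 SD, set per campaign, cut at about 25% in these data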
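Read-out basis: percent inhibition. System: recombinant human TDP2. Buffer or medium: Mg2+-containing Tris-HCl buffer, pH 7.5. Repeats: single replicate. Timing: reaction 2 h, 37 °C. Benchmarks: high control without enzyme, low control DMSO plus TDP2. Probe or stimulus: 5 mM T5PNP. Doses: 12.8 µM only. Measured by: epi absorbance of p-nitrophenol freed from T5PNP by hydrolysis.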
ASAP1 inh: inhibitors of human ASAP1 ArfGAP activity, primary screen, biochemical, fluorescence polarization; Arf-GAP with SH3 domain, ANK repeat and PH domain-containing protein 1 (Homo sapiens), …; ASAP1-stimulated ARF1 GTP hydrolysis, GDP FP detection; inhibition, % at 16.5 µM; 0.19% of 360,000 active; AID 624377, 2012; in the data active = inhibition above about 25%
Casp6 inh: human caspase-6 inhibitors, primary screen, biochemical, VEID-R110 fluorescence, single point, set 2. P55212. purified caspase-6, Z-VEID-R110 cleavage fluorescence. inhibition, % at 12.5 µM. 0.53% of 350,000 active;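 active = mean inhibition across replicates at least about 35%, with every replicate also reaching that limit, limit read from the data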
Target sequence (P55212 24-179 limits assumed): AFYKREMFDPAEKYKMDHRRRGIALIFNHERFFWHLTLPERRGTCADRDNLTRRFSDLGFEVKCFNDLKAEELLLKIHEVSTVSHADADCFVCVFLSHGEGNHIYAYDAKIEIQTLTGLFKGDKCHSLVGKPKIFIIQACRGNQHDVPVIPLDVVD
Target sequence (P55212 194-293 limits assumed): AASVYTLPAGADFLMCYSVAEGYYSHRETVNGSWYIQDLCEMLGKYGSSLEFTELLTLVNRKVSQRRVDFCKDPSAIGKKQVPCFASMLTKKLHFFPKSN
LEDGF integ inh: blockers of LEDGF/p75-dependent integrase strand transfer – biochemical, TR-FRET, high throughput, primary screen; TR-FRET IN-LEDGF/p75 DNA integration, Eu/Cy5; inhibition, % at 3.7 µM; 0.64% of 370,000 active; AID 743269, 2014;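 active = inhibition above the screen-wide mean plus 3 SD, cut at about 13% in these data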;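 also: signal is the Cy5 over europium emission ratio at 671 and 618 nm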
IN multimer act: HIV-1 IN multimer formation enhancers, counter-screen for LEDGF/p75 integration inhibitor project, biochemical, TR-FRET | shares compounds with LEDGF integ inh | AID 1053131, 2014 | 17% of 2,000 active | activation, % at 7.7 µM | TR-FRET HIV-1 integrase multimerization; in the data active = activation above about 8.9%
TR-FRET interf: TR-FRET optical interference artefacts, confirmation, artefact control for LEDGF/p75-dependent integration inhibitor project, biochemical, HIV-1 IN multimerization | shares compounds with LEDGF integ inh | TR-FRET optical interference counterscreen | inhibition, % at 7.7 µM | 2,000 tested, under 10 active | AID 1053135, 2014;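 active = inhibition above the mean over all tested compounds plus 3 SD, which no compound reached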
LEDGF integ conf: inhibitors of HIV-1 IN-LEDGF/p75 DNA integration, confirmation, biochemical, TR-FRET; shares compounds with LEDGF integ inh; TR-FRET LEDGF/p75-dependent HIV-1 integration; inhibition, % at 3.7 µM; 36% of 2,000 active; in the data active = inhibition above about 14%
Of the large screens only hits and unclear results are named; the others gave an inactive call (follow-up assays come after a bar, where shown).

CCn1c(=O)[nH]c2cc(Cl)c(Cl)cc21	LEDGF integ inh 16 | IN multimer act inactive | TR-FRET interf inactive | LEDGF integ conf inactive
O=c1ccc2cc(O)c(O)cc2o1	LEDGF integ inh 94 | IN multimer act inactive | TR-FRET interf inactive | LEDGF integ conf inactive
COC(=O)Cc1ccc(NC(=S)NCc2ccc(S(N)(=O)=O)cc2)cc1	none (no result: Casp6 inh)
Oc1cccc(CN2CCOCC2)c1O	LEDGF integ inh 78 | IN multimer act 11 | TR-FRET interf inactive | LEDGF integ conf 35
Cc1nc(C(=O)NCCCO)cc2c1[nH]c1ccccc12	LEDGF integ inh 27 | IN multimer act inactive | TR-FRET interf inactive | LEDGF integ conf inactive
Oc1cc2c(cc1O)C1c3ccc(O)c(O)c3OCC1(O)C2 (stereo unspecified)	Casp6 inh 42, LEDGF integ inh 89 | IN multimer act 41 | TR-FRET interf inactive | LEDGF integ conf 79
CC1CCC(C(C)C)C(OP(=O)(c2ccccc2)C(O)c2ccncc2)C1 (stereo unspecified)	none
Oc1ccc(/C=N/N=C(c2ccccc2)c2ccccc2)c(O)c1O	LEDGF integ inh 41 (no result: Casp6 inh) | IN multimer act 21 | TR-FRET interf inactive | LEDGF integ conf 84
CN(Cc1cnn(C)c1)C(=O)c1sc2cccc(Cl)c2c1Cl	none (no result: Casp6 inh)
CCCC(C)NC(=O)Cc1ccc(S(=O)(=O)N2CCOCC2)s1 (stereo unspecified)	none
O=C(CCl)Nc1ccc(S(=O)(=O)NC2=NCCCCC2)cc1	LEDGF integ inh 17 | IN multimer act inactive | TR-FRET interf inactive | LEDGF integ conf inactive
O=C1CN(C(=O)COc2ccccc2F)c2ccccc2N1	none (no result: Casp6 inh)
Cc1ccc(/C=C2\SC(=S)N(CC3CCCO3)C2=O)o1 (stereo unspecified)	none
CC(C)CC1=NN2C(=N)/C(=C\c3coc4ccccc4c3=O)C(=O)N=C2S1	LEDGF integ inh 26 (no result: Casp6 inh) | IN multimer act inactive | TR-FRET interf inactive | LEDGF integ conf 23
O=C(O)CCCN1C(=O)/C(=C\c2ccco2)SC1=S	LEDGF integ inh 35 | IN multimer act inactive | TR-FRET interf inactive | LEDGF integ conf 40
COCCNC(=O)C1(C)CCCN(CCC(=O)c2ccc(Br)cc2)C1 (stereo unspecified)	none
OCCN(CC(O)COc1ccccc1)CC(O)Cn1ccc2ccccc21 (stereo unspecified)	none
COc1cc(C2C(C(=O)c3ccco3)=C(O)C(=O)N2CC2CCCO2)ccc1O (stereo unspecified)	none
Cc1ccc(C=Nc2ccc(N(C)C)cc2)o1	LEDGF integ inh 15 | IN multimer act inactive | TR-FRET interf inactive | LEDGF integ conf inactive
O=CN/C=C/c1cc(O)ccc1O	Casp6 inh 70, LEDGF integ inh 24 | IN multimer act 18 | TR-FRET interf inactive | LEDGF integ conf inactive
COc1ccc(NC(=O)CCCn2cnc3ccccc3c2=O)c(OC)c1	LEDGF integ inh 16 | IN multimer act inactive | TR-FRET interf inactive | LEDGF integ conf inactive
COc1cc(CCC(O)CC(=O)CCc2ccccc2)ccc1O (stereo unspecified)	LEDGF integ inh 23 | IN multimer act inactive | TR-FRET interf inactive | LEDGF integ conf inactive
COc1ccc(/C=C/C(=O)Nc2ccc(S(=O)(=O)N3CCOCC3)cc2)c(OC)c1	none
Oc1ccc(-c2csc(Nc3cccc4ccccc34)n2)cc1O	Casp6 inh 43, LEDGF integ inh 24 | IN multimer act 17 | TR-FRET interf inactive | LEDGF integ conf 68
COCc1cc(N2CCN(C(=O)OC(C)(C)C)C[C@H]2C)ccc1N1CC[C@@H](O)C1	LEDGF integ inh 14 | IN multimer act inactive | TR-FRET interf inactive | LEDGF integ conf inactive
COc1ccc2nc(N3C(=O)C(O)=C(C(=O)c4ccco4)C3c3ccc(C)o3)sc2c1 (stereo unspecified)	LEDGF integ inh 14 | IN multimer act inactive | TR-FRET interf inactive | LEDGF integ conf inactive
Cc1ccnc(NS(=O)(=O)c2ccc(NC(=O)COc3ccccc3)cc2)n1	none
O=c1[nH]c2cc3c(cc2cc1CN(Cc1nnnn1CC1CCCO1)C1CCCCC1)OCO3 (stereo unspecified)	LEDGF integ inh 18 (no result: Casp6 inh) | IN multimer act inactive | TR-FRET interf inactive | LEDGF integ conf inactive
CN(C)S(=O)(=O)N1CCN(C(=O)N(c2ccccc2)c2ccccc2)CC1	LEDGF integ inh 71 (no result: Casp6 inh) | IN multimer act inactive | TR-FRET interf inactive | LEDGF integ conf inactive
Nc1[nH]c(C(=O)c2ccccc2)c(-c2ccccc2Br)c1C(=O)NCCc1c[nH]c2ccccc12	none
CCC(CC)NC(=O)Cc1ccc(S(=O)(=O)N2CCOCC2)s1	LEDGF integ inh 16 (no result: Casp6 inh) | IN multimer act inactive | TR-FRET interf inactive | LEDGF integ conf inactive
O=C1NC(c2cccc(Br)c2)=N/C1=C\c1ccco1	LEDGF integ inh 21 | IN multimer act inactive | TR-FRET interf inactive | LEDGF integ conf inactive
COCCNc1nc(NCCOC)c2sc(-c3ccccc3)cc2n1	none
NS(=O)(=O)c1ccc(N/N=C/c2ccc(O)c(O)c2O)c([N+](=O)[O-])c1	Casp6 inh 68, LEDGF integ inh 72 | IN multimer act 33 | TR-FRET interf inactive | LEDGF integ conf 85
CCCCCCCC(=O)Nc1cc(C(=O)NCc2ccc(C)cc2)ccc1N1CCC2(CC1)CC(c1ccccc1)=NO2	none
O=C(NCC(c1cccs1)N1CCOCC1)c1ccccc1NS(=O)(=O)c1ccc(Cl)c([N+](=O)[O-])c1 (stereo unspecified)	LEDGF integ inh 35 | IN multimer act inactive | TR-FRET interf inactive | LEDGF integ conf inactive
Oc1ccc(N=Nc2cccc(Cl)c2)cc1C=Nc1ccc(N2CCOCC2)cc1	none
Cc1nc(S/C(=C\c2ccc(-c3ccc(C(=O)O)c(Cl)c3)o2)C(=O)O)n[nH]1	Casp6 inh 59, LEDGF integ inh 60 | IN multimer act 18 | TR-FRET interf inactive | LEDGF integ conf 32
